Calls of active or inactive are those of the source.
Assays:
Assay type in all cases: functional, cell-based
[1] = test system: HEp-2; test: Effect on cytokine level in human Hep2 cells assessed as TNFRI level pretreated at 64 ug/ml for 24 hrs
Outline: (§1)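 Confluent HEp-2 cells on chambered slides were given fresh medium containing antibiotic at 64 μg/ml, acetone diluent (64 μl), or no antibiotic. Supernatants collected 24 h later were probed on a cytokine array membrane covering GM-CSF, MIPs, MMP3, RANTES, TGF-β, IFN-γ, TNFRI/II, VCAM-1, VEGF and interleukins. Each analyte was read as detected or not detected.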

[2] = test system: Escherichia coli; test: Inhibition of enteroaggregative Escherichia coli 042 adherence to human HeLa cells pretreated at 64 ug/ml for 24 hrs by adherence assay
Outline: (§2)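 Confluent cells in 24-well plates, in DMEM with 10% FBS and no antibiotics, were pretreated with drug (from acetone stock) or an equal volume of acetone, then washed three times with PBS. HEp-2 received 8, 32 or 64 μg/ml; the other lines 32 or 64 μg/ml for 24 h. Cells were then infected for 3 h at 37°C (next note).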

[3] = test system: Escherichia coli; test: Inhibition of enteroaggregative Escherichia coli 042 adherence to human A549 cells pretreated at 64 ug/ml for 24 hrs by adherence assay; outline: as §2
[4] = test system: HEp-2; test: Effect on cytokine level in human Hep2 cells assessed as IL-8 level pretreated at 64 ug/ml for 24 hrs; outline: as §1
[5] = test system: HEp-2; test: Effect on cytokine level in human Hep2 cells assessed as RANTES level pretreated at 64 ug/ml for 24 hrs; outline: as §1
[6] = test system: HEp-2; test: Effect on cytokine level in human Hep2 cells assessed as MIP4 level pretreated at 64 ug/ml for 24 hrs; outline: as §1
[7] = test system: HEp-2; test: Effect on cytokine level in human Hep2 cells assessed as TNFR2 level pretreated at 64 ug/ml for 24 hrs; outline: as §1
[8] = test system: Escherichia coli; test: Inhibition of enteroaggregative Escherichia coli 042 adherence to human Hep2 cells using cell supernatants from pretreated at 64 ug/ml for 24 hrs by adherence assay; conditions: HEp-2
Outline: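 Confluent HEp-2 cells were grown 24 h in medium with 64 μg/ml antibiotic, acetone, or nothing. The conditioned medium was dialyzed against PBS (6–8 kDa cutoff, four changes of at least 6 h each, 4°C). EAEC (7 × 10^6/ml) was mixed 1:1 with dialyzed medium and added to untreated HEp-2 slides or cell-free chambers for 3 h, then stained and examined microscopically.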

[9] = test system: Escherichia coli; test: Inhibition of enteroaggregative Escherichia coli 042 adherence to human HCT-8 cells pretreated at 64 ug/ml for 24 hrs by adherence assay; outline: as §2
[10] = test system: Escherichia coli; test: Inhibition of enteroaggregative Escherichia coli 042 adherence to human Hep2 cells pretreated at 32 ug/ml for 24 hrs by adherence assay; conditions: HEp-2; outline: as §2
[11] = test system: HEp-2; test: Effect on cytokine level in human Hep2 cells assessed as VCAM-1 level pretreated at 64 ug/ml for 24 hrs; outline: as §1
[12] = test system: HEp-2; test: Effect on cytokine level in human Hep2 cells assessed as IL-15 level pretreated at 64 ug/ml for 24 hrs; outline: as §1
[13] = test system: HEp-2; test: Effect on cytokine level in human Hep2 cells assessed as IL-6 level pretreated at 64 ug/ml for 24 hrs; outline: as §1
[14] = test system: HEp-2; test: Effect on cytokine level in human Hep2 cells assessed as GM-CSF level pretreated at 64 ug/ml for 24 hrs; outline: as §1
[15] = test system: HEp-2; test: Effect on cytokine level in human Hep2 cells assessed as absence of MIP5 pretreated at 64 ug/ml for 24 hrs; outline: as §1
[16] = test system: HEp-2; test: Effect on cytokine level in human Hep2 cells assessed as MMP3 level pretreated at 64 ug/ml for 24 hrs; outline: as §1
[17] = test system: HEp-2; test: Effect on cytokine level in human Hep2 cells assessed as IL-4 level pretreated at 64 ug/ml for 24 hrs; outline: as §1
[18] = test system: HEp-2; test: Effect on cytokine level in human Hep2 cells assessed as VEGF level pretreated at 64 ug/ml for 24 hrs; outline: as §1
[19] = test system: Escherichia coli; test: Inhibition of enteroaggregative Escherichia coli 042 adherence to human Hep2 cells pretreated at 64 ug/ml for 24 hrs by adherence assay; conditions: HEp-2; outline: as §2
[20] = test system: HEp-2; test: Effect on cytokine level in human Hep2 cells assessed as TGF-beta level pretreated at 64 ug/ml for 24 hrs; outline: as §1
[21] = test system: HEp-2; test: Effect on cytokine level in human Hep2 cells assessed as MIP5 level pretreated at 64 ug/ml for 24 hrs; outline: as §1
[22] = test system: HEp-2; test: Effect on cytokine level in human Hep2 cells assessed as IFN-gamma level pretreated at 64 ug/ml for 24 hrs; outline: as §1
[23] = test system: HEp-2; test: Effect on cytokine level in human Hep2 cells assessed as IL-12 (p40) level pretreated at 64 ug/ml for 24 hrs; outline: as §1
[24] = test system: Escherichia coli; test: Inhibition of enteroaggregative Escherichia coli 042 adherence to human Hep2 cells pretreated by adherence assay; conditions: HEp-2
Outline: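 HEp-2 monolayers, confluent unless otherwise specified, in chambered slides were exposed to antibiotic or controls for 4, 8, 16, 18 or 24 h, then washed three times with PBS. EAEC O42 (7 × 10^6 to 1 × 10^7 in DMEM, 10% FBS, 1% D-mannose) was added for 3 h at 37°C. Attachment was assessed microscopically after Wright-Giemsa staining.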

In the case of `CO[C@H]1/C=C/O[C@@]2(C)Oc3c(C)c(O)c4c(O)c(c5c(nc6cc(C)ccn65)c4c3C2=O)NC(=O)/C(C)=C\C=C\[C@H](C)[C@H](O)[C@@H](C)[C@@H](O)[C@@H](C)[C@H](OC(C)=O)[C@@H]1C`, the Activity [1] is reported as “Active”, the inhibition [2] is reported as “Active” and the inhibition [3] is reported as “Active”. The Activity [4] was “Active”, the Activity [5] was “Active” and the Activity [6] was “Active”. The Activity [7] was “Active”, the inhibition [8] was “inactive” and the inhibition [9] was “inactive”. The inhibition [10] was “Active”, the Activity [11] was “Active” and the Activity [12] was “Active”. The Activity [13] was “Active”, the Activity [14] was “Active” and the Activity [15] was “Active”. For the same molecule, the Activity [16] was “Active”, the Activity [17] was “Active” and the Activity [18] was “Active”. The inhibition [19] was “Active”, the Activity [20] was “Active” and the Activity [21] was “Active”. The Activity [22] was “Active” and the Activity [23] was “Active”.
With `CO[C@H]1/C=C/O[C@@]2(C)Oc3c(C)c(O)c4c(O)c(c(/C=N/N5CCN(C)CC5)c(O)c4c3C2=O)NC(=O)/C(C)=C\C=C\[C@H](C)[C@H](O)[C@@H](C)[C@@H](O)[C@@H](C)[C@H](OC(C)=O)[C@@H]1C` the inhibition [24] was “Active”.

— ChEMBL document CHEMBL1240348, “Pretreatment of epithelial cells with rifaximin alters bacterial attachment and internalization profiles” (Antimicrob Agents Chemother, 2010)
